# Reference: the M2OR odorant receptor database
# Biological target: T1, OR1A1 (Homo sapiens) (UniProt Q9P1Q5)
# T1 sequence (whole entry): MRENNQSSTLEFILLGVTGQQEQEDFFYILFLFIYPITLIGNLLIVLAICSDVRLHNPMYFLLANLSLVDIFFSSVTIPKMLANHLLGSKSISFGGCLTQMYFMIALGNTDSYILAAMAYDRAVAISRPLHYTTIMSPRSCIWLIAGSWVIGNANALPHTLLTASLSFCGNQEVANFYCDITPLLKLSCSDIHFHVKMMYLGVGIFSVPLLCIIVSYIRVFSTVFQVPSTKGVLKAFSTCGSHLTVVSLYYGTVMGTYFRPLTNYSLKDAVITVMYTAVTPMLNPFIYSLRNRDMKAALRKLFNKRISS
# Conditions: stereoisomer not certain
# Method in brief: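 Transient luciferase assays in mammalian cell lines were common, though methods varied by source. The values come from published papers and their supplementary material, with extra details from the original authors when needed. Responsive refers to a measured signal the original authors judged statistically different from baseline, and non-responsive (inactive) to the remainder.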
# 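Further: active if original authors judged signal statistically different from baseline.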
row,SMILES,odorant receptor agonist call
1,CC(C)=CCCC(C)=CCO,active
2,OCC=Cc1ccccc1,inactive
3,CN(C)C,inactive
4,CCOC(=O)CC(C)C,inactive
5,CCCCC1CCC(=O)O1 (configuration not stated),inactive
6,Cc1occc1S,inactive
7,CC12CCC(CC1=O)C2(C)C (configuration not stated),inactive
8,CC(=O)C=CC1=C(C)CCCC1(C)C,inactive
9,CCC(C)COC(C)=O (configuration not stated),inactive
10,C=C1CCC2CC1C2(C)C (configuration not stated),inactive
11,c1cnc2c(c1)ccc1cccnc12,inactive
12,CC(C)=CCCC(C)CC=O (configuration not stated),active
13,CCCCCCCCS,active
14,CC(=O)C1=NCCS1,inactive
15,CCCc1ccc(O)c(OC)c1,inactive
16,O=C(c1ccccc1)c1ccccc1,active
17,SCCc1ccccc1,active
18,C=CC(=O)CC,inactive
19,C=Cc1ccc(O)cc1,inactive

row,SMILES,odorant receptor agonist call
1,CCCCCCOC(C)=O,inactive
2,CCCCCCCC=CC=CC=O,inactive
3,CC=CC(=O)C(C)CC (configuration not stated),inactive
4,CC(C)=CCCC(C)=CCCC(C)=CCO,inactive
5,CCCCC(C)=O,inactive
6,CCCCC(=O)C(C)=O,inactive
7,CCCCCCCCC=CC=O,inactive
8,CCCCCC1=C(C)CCC1=O,active
9,CCOC(=O)Cc1cccc(Br)c1,active
10,Cc1cccc(C)c1O,inactive
11,CCCC(=O)OCC,inactive
12,COC(=O)C=Cc1ccccc1,inactive
13,CCc1ccc(O)cc1,inactive
14,CC(C)=CCCC(C)CC(=O)O (configuration not stated),inactive
15,CCCCC(=O)O,inactive
16,CC(CC=O)CCCC(C)(C)O (configuration not stated),active
17,CCCCC(=O)CC(C)=O,active
18,CCCCC(CC)CCC(=O)O (configuration not stated),inactive
